Test results taken from ChEMBL document CHEMBL5724801, “EUbOPEN Chemogenomics Library - Multiplex” (2024).
Where “and” joins values, the source holds several entries; their conditions need not be identical. Equal values may be shown once.

Test system: HEK-293T
Test: Multiplex assay against HEK293T
Assay type: toxicity, cell-based
Details: human
Procedure, shortened: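 Compound was added to live cells that had been stained at seeding with Hoechst33342, BioTracker Green Microtubule Cytoskeleton Dye, MitoTracker Red and Annexin V Alexa Fluor 680, and imaging followed on a CQ1 microscope at 37°C and 5% CO2. CellPathfinder machine-learning gating divided cells into Hoechst high-intensity objects or normal cells, normal cells into healthy, pyknosed or fragmented nuclei, and pyknosed cells into mitotic or apoptotic. Tubulin, mitochondrial-mass and membrane-permeability phenotypes are per cents of healthy-nucleus cells.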

[1] = 12 h, 1 µM, compound concentration 1 uM
[2] = 12 h, 10 µM, compound concentration 10 uM
[3] = 24 h, 1 µM, compound concentration 1 uM
[4] = 24 h, 10 µM, compound concentration 10 uM
[5] = 48 h, 1 µM, compound concentration 1 uM
[6] = 48 h, 10 µM, compound concentration 10 uM

## O=C(O)Cc1ccccc1Nc1c(Cl)cccc1Cl [DICLOFENAC]
[1]
  Population Apoptotic (%): 36% and 52%
  Population Fragmented Nuclei (%): 7%
  Population Healthy Nuclei (%): 77% and 79%
  Population Hoechst High Intensity Objects (%): 5% and 10%
  Population Membrane Permeable-Phenotype (%): 0%
  Population Mitochondria Different-Phenotype (%): 53% and 61%
  Population Mitotic Cells (%): 63% and 47%
  Population Normal (%): 94% and 89%
  Population Pyknosed Nuclei (%): 14% and 13%
  Population Tubulin-Different-Phenotype (%): 32% and 23%
  Total Cell Count: 376 and 324
[2]
  Population Apoptotic (%): 30% and 57%
  Population Fragmented Nuclei (%): 7%
  Population Healthy Nuclei (%): 77% and 75%
  Population Hoechst High Intensity Objects (%): 6% and 14%
  Population Membrane Permeable-Phenotype (%): 0%
  Population Mitochondria Different-Phenotype (%): 45% and 68%
  Population Mitotic Cells (%): 69% and 42%
  Population Normal (%): 93% and 85%
  Population Pyknosed Nuclei (%): 14% and 17%
  Population Tubulin-Different-Phenotype (%): 35%
  Total Cell Count: 480 and 370
[3]
  Population Apoptotic (%): 30% and 45%
  Population Fragmented Nuclei (%): 7% and 6%
  Population Healthy Nuclei (%): 76% and 78%
  Population Hoechst High Intensity Objects (%): 3% and 10%
  Population Membrane Permeable-Phenotype (%): 0%
  Population Mitochondria Different-Phenotype (%): 44% and 37%
  Population Mitotic Cells (%): 69% and 54%
  Population Normal (%): 96% and 89%
  Population Pyknosed Nuclei (%): 15% and 14%
  Population Tubulin-Different-Phenotype (%): 24% and 9%
  Total Cell Count: 456 and 418
[4]
  Population Apoptotic (%): 25% and 49%
  Population Fragmented Nuclei (%): 10%
  Population Healthy Nuclei (%): 77% and 75%
  Population Hoechst High Intensity Objects (%): 4% and 9%
  Population Membrane Permeable-Phenotype (%): 0%
  Population Mitochondria Different-Phenotype (%): 29% and 50%
  Population Mitotic Cells (%): 74% and 50%
  Population Normal (%): 95% and 90%
  Population Pyknosed Nuclei (%): 12% and 14%
  Population Tubulin-Different-Phenotype (%): 29% and 26%
  Total Cell Count: 650 and 462
[5]
  Population Apoptotic (%): 23% and 33%
  Population Fragmented Nuclei (%): 11% and 15%
  Population Healthy Nuclei (%): 82% and 79%
  Population Hoechst High Intensity Objects (%): 2%
  Population Membrane Permeable-Phenotype (%): 1%
  Population Mitochondria Different-Phenotype (%): 22% and 16%
  Population Mitotic Cells (%): 76% and 66%
  Population Normal (%): 97%
  Population Pyknosed Nuclei (%): 6% and 4%
  Population Tubulin-Different-Phenotype (%): 15% and 10%
  Total Cell Count: 730 and 697
[6]
  Population Apoptotic (%): 36%
  Population Fragmented Nuclei (%): 12% and 16%
  Population Healthy Nuclei (%): 80% and 75%
  Population Hoechst High Intensity Objects (%): 3% and 4%
  Population Membrane Permeable-Phenotype (%): 1% and 0%
  Population Mitochondria Different-Phenotype (%): 17% and 36%
  Population Mitotic Cells (%): 63%
  Population Normal (%): 96% and 95%
  Population Pyknosed Nuclei (%): 7%
  Population Tubulin-Different-Phenotype (%): 18% and 17%
  Total Cell Count: 883 and 649

## CN[C@@H](C)C(=O)N[C@H](C(=O)N1CCC[C@H]1C(=O)Nc1snnc1-c1ccccc1)C1CCCCC1 [GDC-0152]
[1]
  Population Apoptotic (%): 31% and 60%
  Population Fragmented Nuclei (%): 5%
  Population Healthy Nuclei (%): 78% and 79%
  Population Hoechst High Intensity Objects (%): 5% and 7%
  Population Membrane Permeable-Phenotype (%): 0%
  Population Mitochondria Different-Phenotype (%): 41% and 62%
  Population Mitotic Cells (%): 68% and 39%
  Population Normal (%): 94% and 92%
  Population Pyknosed Nuclei (%): 15% and 14%
  Population Tubulin-Different-Phenotype (%): 35% and 26%
  Total Cell Count: 444 and 314
[2]
  Population Apoptotic (%): 50% and 72%
  Population Fragmented Nuclei (%): 6% and 7%
  Population Healthy Nuclei (%): 73%
  Population Hoechst High Intensity Objects (%): 13% and 20%
  Population Membrane Permeable-Phenotype (%): 0%
  Population Mitochondria Different-Phenotype (%): 78% and 89%
  Population Mitotic Cells (%): 49% and 28%
  Population Normal (%): 86% and 80%
  Population Pyknosed Nuclei (%): 20% and 18%
  Population Tubulin-Different-Phenotype (%): 78% and 72%
  Total Cell Count: 362 and 330
[3]
  Population Apoptotic (%): 30% and 38%
  Population Fragmented Nuclei (%): 8% and 5%
  Population Healthy Nuclei (%): 80% and 82%
  Population Hoechst High Intensity Objects (%): 4% and 6%
  Population Membrane Permeable-Phenotype (%): 1% and 0%
  Population Mitochondria Different-Phenotype (%): 28% and 53%
  Population Mitotic Cells (%): 69% and 61%
  Population Normal (%): 95% and 93%
  Population Pyknosed Nuclei (%): 10% and 12%
  Population Tubulin-Different-Phenotype (%): 23% and 22%
  Total Cell Count: 601 and 387
[4]
  Population Apoptotic (%): 45% and 60%
  Population Fragmented Nuclei (%): 10% and 12%
  Population Healthy Nuclei (%): 71% and 68%
  Population Hoechst High Intensity Objects (%): 7% and 21%
  Population Membrane Permeable-Phenotype (%): 0%
  Population Mitochondria Different-Phenotype (%): 74% and 80%
  Population Mitotic Cells (%): 54% and 40%
  Population Normal (%): 92% and 78%
  Population Pyknosed Nuclei (%): 17% and 19%
  Population Tubulin-Different-Phenotype (%): 69% and 58%
  Total Cell Count: 454 and 400
[5]
  Population Apoptotic (%): 31% and 40%
  Population Fragmented Nuclei (%): 12% and 10%
  Population Healthy Nuclei (%): 78% and 82%
  Population Hoechst High Intensity Objects (%): 4% and 3%
  Population Membrane Permeable-Phenotype (%): 1%
  Population Mitochondria Different-Phenotype (%): 22% and 29%
  Population Mitotic Cells (%): 68% and 60%
  Population Normal (%): 95% and 96%
  Population Pyknosed Nuclei (%): 9% and 6%
  Population Tubulin-Different-Phenotype (%): 16%
  Total Cell Count: 928 and 603
[6]
  Population Apoptotic (%): 47% and 60%
  Population Fragmented Nuclei (%): 12%
  Population Healthy Nuclei (%): 73% and 70%
  Population Hoechst High Intensity Objects (%): 16% and 21%
  Population Membrane Permeable-Phenotype (%): 0%
  Population Mitochondria Different-Phenotype (%): 74% and 76%
  Population Mitotic Cells (%): 52% and 39%
  Population Normal (%): 83% and 78%
  Population Pyknosed Nuclei (%): 13% and 17%
  Population Tubulin-Different-Phenotype (%): 55% and 52%
  Total Cell Count: 538 and 417
